Results published in ChEMBL document CHEMBL1933008, “Novel 2-(2-(4-aryloxybenzylidene) hydrazinyl)benzothiazole derivatives as anti-tubercular agents” (2012).
Values after ≈ are worked out from the molar mass of the structure shown.

Experiments:
[1] = system: Mycobacterium tuberculosis; assay: Antitubercular activity against Mycobacterium tuberculosis H37Rv after 7 days by Resazurin microtiter assay; type: functional; settings: 168 h
Outline: (§1)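 M. tuberculosis H37Rv suspension seeded at 10^5 cells per well in Middlebrook 7H9 broth. Compounds serially diluted directly on the plate; control got equivalent DMSO. Incubated 37 °C for 7 days, then 0.02% fresh resazurin added and incubated a further 48 h. MIC read visually as the lowest concentration giving complete inhibition (no blue-to-pink change).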

[2] = system: Mycobacterium tuberculosis; assay: Antitubercular activity against Mycobacterium tuberculosis; type: functional; outline: as §1

In the case of Cc1ccc2nc(NN)sc2c1, the MIC [1] is reported as 222 µg/mL (≈ 1240 µM).
Work on NNc1nc2ccc(Cl)cc2s1 yielded an MIC [1] of 233 µg/mL (≈ 1170 µM).
NNc1nc2ccccc2s1 was tested, and the MIC [1] was 288 µg/mL (≈ 1740 µM).
Compound O=Cc1ccc(Oc2ccccc2)cc1 has an MIC [1] of 133 µg/mL (≈ 670 µM).
Work on O=Cc1ccc(Oc2ccccc2Cl)cc1 yielded an MIC [1] of 123 µg/mL (≈ 531 µM).
O=Cc1ccc(Oc2ccc(Cl)cc2)cc1 showed an MIC [1] of 117 µg/mL (≈ 504 µM).
C(=N/Nc1nc2ccccc2s1)/c1ccc(Oc2ccccc2)cc1 showed an MIC [1] of 12.7 µg/mL (≈ 36.7 µM).
With Clc1ccccc1Oc1ccc(/C=N\Nc2nc3ccccc3s2)cc1 the MIC [1] was 6 µg/mL (≈ 15.8 µM).
Clc1ccc(Oc2ccc(/C=N\Nc3nc4ccccc4s3)cc2)cc1 showed an MIC [1] of 2.94 µg/mL (≈ 7.74 µM).
Clc1ccc(Oc2ccc(/C=N\Nc3nc4ccccc4s3)cc2)c(Cl)c1 was tested, and the MIC [1] was 2.63 µg/mL (≈ 6.35 µM).
With Cc1cc(Oc2ccc(/C=N\Nc3nc4ccccc4s3)cc2)ccc1Cl the MIC [1] was 6.63 µg/mL (≈ 16.8 µM).
Clc1ccc2nc(N/N=C\c3ccc(Oc4ccccc4)cc3)sc2c1 was tested, and the MIC [1] was 5.5 µg/mL (≈ 14.5 µM).
In the case of Clc1ccc2nc(N/N=C\c3ccc(Oc4ccccc4Cl)cc3)sc2c1, the MIC [1] is reported as 2 µg/mL (≈ 4.83 µM).
Clc1ccc(Oc2ccc(/C=N\Nc3nc4ccc(Cl)cc4s3)cc2)cc1 showed an MIC [1] of 2.25 µg/mL (≈ 5.43 µM).
Work on Clc1ccc(Oc2ccc(/C=N/Nc3nc4ccc(Cl)cc4s3)cc2)c(Cl)c1 yielded an MIC [1] of 1.5 µg/mL (≈ 3.34 µM).
Cc1cc(Oc2ccc(/C=N\Nc3nc4ccc(Cl)cc4s3)cc2)ccc1Cl was tested, and the MIC [1] was 4.5 µg/mL (≈ 10.5 µM).
In the case of Cc1ccc2nc(N/N=C\c3ccc(Oc4ccccc4)cc3)sc2c1, the MIC [1] is reported as 9.13 µg/mL (≈ 25.4 µM).
Cc1ccc2nc(N/N=C\c3ccc(Oc4ccccc4Cl)cc3)sc2c1 showed an MIC [1] of 4.75 µg/mL (≈ 12.1 µM).
With Cc1ccc2nc(N/N=C\c3ccc(Oc4ccc(Cl)cc4)cc3)sc2c1 the MIC [1] was 15 µg/mL (≈ 38.1 µM).
Work on Cc1ccc2nc(N/N=C\c3ccc(Oc4ccc(Cl)cc4Cl)cc3)sc2c1 yielded an MIC [1] of 12.6 µg/mL (≈ 29.3 µM).
Cc1ccc2nc(N/N=C\c3ccc(Oc4ccc(Cl)c(C)c4)cc3)sc2c1 showed an MIC [1] of 15 µg/mL (≈ 36.8 µM).
Compound COc1ccc2nc(N/N=C\c3ccc(Oc4ccccc4)cc3)sc2c1 has an MIC [1] of 16.5 µg/mL (≈ 43.9 µM).
Compound COc1ccc2nc(N/N=C\c3ccc(Oc4ccccc4Cl)cc3)sc2c1 has an MIC [1] of 19.5 µg/mL (≈ 47.6 µM).
COc1ccc2nc(N/N=C\c3ccc(Oc4ccc(Cl)cc4)cc3)sc2c1 was tested, and the MIC [1] was 8 µg/mL (≈ 19.5 µM).
In the case of COc1ccc2nc(N/N=C\c3ccc(Oc4ccc(Cl)cc4Cl)cc3)sc2c1, the MIC [1] is reported as 27.5 µg/mL (≈ 61.9 µM).
COc1ccc2nc(N/N=C\c3ccc(Oc4ccc(Cl)c(C)c4)cc3)sc2c1 showed an MIC [1] of 27 µg/mL (≈ 63.7 µM).
O=[N+]([O-])c1ccc2nc(N/N=C\c3ccc(Oc4ccccc4)cc3)sc2c1 was tested, and the MIC [1] was 29 µg/mL (≈ 74.3 µM).
With O=[N+]([O-])c1ccc2nc(N/N=C\c3ccc(Oc4ccccc4Cl)cc3)sc2c1 the MIC [1] was 29.5 µg/mL (≈ 69.4 µM).
O=[N+]([O-])c1ccc2nc(N/N=C\c3ccc(Oc4ccc(Cl)cc4)cc3)sc2c1 gave an MIC [1] of 26.5 µg/mL (≈ 62.4 µM).
O=[N+]([O-])c1ccc2nc(N/N=C\c3ccc(Oc4ccc(Cl)cc4Cl)cc3)sc2c1 gave an MIC [1] of 23.5 µg/mL (≈ 51.2 µM).
In the case of Cc1cc(Oc2ccc(/C=N\Nc3nc4ccc([N+](=O)[O-])cc4s3)cc2)ccc1Cl, the MIC [1] is reported as 21.5 µg/mL (≈ 49 µM).
NNC(=O)c1ccncc1 [ISONIAZID] gave an MIC [1] of 0.4 µg/mL (≈ 2.92 µM).
For Oc1cc(Cl)ccc1Oc1ccc(Cl)cc1Cl [TRICLOSAN], the MIC [2] was 5 µg/mL (≈ 17.3 µM).
